Calls of active or inactive are those of the source. No cut-off for these calls is given here.
Experiments:
BaF3 [1] = assay: Induction of apoptosis in mouse BA/F3 cells expressing NRAS-G12D mutant assessed as decrease in bcl2 levels at 1 uM after 24 hrs by Western blot analysis; assay type: functional, cell-based
Method in brief: (§1)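 Cells treated 24 h with indicated concentrations (1 µM; 5 µM also used in Ba/F3-NRAS-G12D); cleaved PARP, cleaved caspase 3, bcl-2 and MCL1 detected by western blot with actin as loading control.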

Mus musculus = species: Mus musculus; assay: Inhibition of ACK1/GCK in mouse BA/F3 cells assessed as reduction in NRAS-G12D mutant-mediated cell proliferation after 72 hrs by celltiter-glo assay; assay type: cell-based
OCI-AML-3 [2] = assay: Inhibition of anchorage-independent cell growth in human OCI-AML3 cells harboring NRAS Q61L mutant assessed as reduction in colony size at 0.1 to 1 uM after 14 days by iodonitrotetrazolium chloride staining-based soft agar assay; assay type: functional
Method in brief: (§2)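 OCI-AML3 cells embedded in 0.7% low-melting agar, incubated 2 weeks with compound at 0.1 or 1 µM; colony number and colony size per well measured by automated image analysis; n = 3 per condition, SD, one-way ANOVA.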

[3] = molecular target: T1, Mitogen-activated protein kinase kinase kinase kinase 2 (Homo sapiens, UniProt Q12851); assay: Inhibition of GCK (unknown origin) by radiometric biochemical kinase assay
T1 sequence (Q12851 whole entry): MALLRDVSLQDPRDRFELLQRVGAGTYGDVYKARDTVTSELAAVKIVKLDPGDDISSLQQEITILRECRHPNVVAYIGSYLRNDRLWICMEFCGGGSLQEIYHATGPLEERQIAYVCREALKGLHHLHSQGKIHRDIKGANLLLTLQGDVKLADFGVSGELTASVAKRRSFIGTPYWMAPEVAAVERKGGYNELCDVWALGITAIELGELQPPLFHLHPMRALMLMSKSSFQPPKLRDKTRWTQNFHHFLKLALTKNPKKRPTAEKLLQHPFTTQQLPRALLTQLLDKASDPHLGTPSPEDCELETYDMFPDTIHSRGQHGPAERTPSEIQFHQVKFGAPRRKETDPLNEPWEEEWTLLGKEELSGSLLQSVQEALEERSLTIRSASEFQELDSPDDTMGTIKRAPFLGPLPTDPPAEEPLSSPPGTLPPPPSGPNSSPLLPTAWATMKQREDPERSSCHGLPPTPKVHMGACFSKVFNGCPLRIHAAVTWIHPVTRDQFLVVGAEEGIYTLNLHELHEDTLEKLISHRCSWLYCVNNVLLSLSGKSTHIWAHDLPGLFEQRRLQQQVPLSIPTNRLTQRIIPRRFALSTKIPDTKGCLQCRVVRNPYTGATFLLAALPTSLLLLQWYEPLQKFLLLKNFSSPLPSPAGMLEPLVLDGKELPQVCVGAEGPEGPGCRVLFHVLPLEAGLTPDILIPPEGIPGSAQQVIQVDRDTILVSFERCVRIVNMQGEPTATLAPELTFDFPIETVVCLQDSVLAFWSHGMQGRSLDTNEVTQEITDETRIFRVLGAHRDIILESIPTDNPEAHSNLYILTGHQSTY

[4] = Metabolic stability in rat liver microsomes assessed as compound remaining at 1 uM after 30 mins; assay type: ADME, microsome; conditions: read-out: Stability
CYP3A4 = CYP3A4 (Homo sapiens, UniProt P08684); assay: Inhibition of CYP3A4 (unknown origin) assessed as activity remaining at 10 uM relative to control; assay type: ADME; conditions: read-out: Activity
Chain of CYP3A4 (P08684 whole entry): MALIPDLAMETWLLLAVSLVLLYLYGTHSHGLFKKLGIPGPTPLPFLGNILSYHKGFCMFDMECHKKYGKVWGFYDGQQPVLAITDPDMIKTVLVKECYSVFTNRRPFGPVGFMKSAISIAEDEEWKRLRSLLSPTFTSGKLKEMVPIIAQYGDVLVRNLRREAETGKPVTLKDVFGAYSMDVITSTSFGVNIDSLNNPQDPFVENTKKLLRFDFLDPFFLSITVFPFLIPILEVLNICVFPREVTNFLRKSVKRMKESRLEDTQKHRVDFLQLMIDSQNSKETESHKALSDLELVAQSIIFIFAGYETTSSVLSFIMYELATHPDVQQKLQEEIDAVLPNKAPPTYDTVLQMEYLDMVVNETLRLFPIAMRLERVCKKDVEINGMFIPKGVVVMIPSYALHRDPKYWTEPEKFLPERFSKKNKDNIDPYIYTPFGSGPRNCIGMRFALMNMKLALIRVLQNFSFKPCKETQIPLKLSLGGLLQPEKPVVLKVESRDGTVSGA

BaF3 [5] = assay: Antileukemic activity against mouse BA/F3 cells harboring NRAS-G12D mutant/luciferase allografted in immunodeficient mouse at 8 mg/kg/day, po qd administered on day 6 post implantation measured on day 20 post implantation by bioluminescence imaging method; assay type: functional, organism-based
Method in brief: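 Immunodeficient mice injected via tail vein with Ba/F3-NRAS-G12D/Luc cells, dosed orally once daily (8 or 15 mg/kg/day) or vehicle for 3 weeks, n=4 per cohort; bioluminescence imaged every two days after luciferin 150 mg/kg, quantified by bio-photonic analysis.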

[6] = Growth inhibition of parental mouse BA/F3 cells after 72 hrs by celltiter-glo assay; assay type: cell-based, BaF3
[7] = Growth inhibition of parental human U937 cells after 72 hrs by celltiter-glo assay; assay type: cell-based, U-937
BaF3 [8] = assay: Induction of apoptosis in mouse BA/F3 cells expressing NRAS-G12D mutant assessed as decrease in MCL1 levels at 1 uM after 24 hrs by Western blot analysis; assay type: functional, cell-based; method in brief: as §1
BaF3 [9] = assay: Induction of apoptosis in mouse BA/F3 cells expressing NRAS-G12D mutant assessed as increase in cleaved PARP levels at 1 uM after 24 hrs by Western blot analysis; assay type: functional, cell-based; method in brief: as §1
OCI-AML-3 [10] = assay: Growth inhibition of ACK1/GCK knockdown human OCI-AML3 cells harboring NRAS-Q61L mutant at 0.2 uM after 72 hrs by celltiter-glo assay; assay type: functional, cell-based
[11] = Metabolic stability in dog liver microsomes assessed as compound remaining at 1 uM after 30 mins; assay type: ADME, Canis lupus familiaris, microsome; conditions: read-out: Stability
OCI-AML-3 [12] = assay: Inhibition of anchorage-independent cell growth in human OCI-AML3 cells harboring NRAS Q61L mutant assessed as reduction in colony number at 0.1 to 1 uM after 14 days by iodonitrotetrazolium chloride staining-based soft agar assay; assay type: functional; method in brief: as §2
Activated CDC42 kinase 1 = Activated CDC42 kinase 1 (Homo sapiens, UniProt Q07912); assay: Inhibition of ACK1 (unknown origin) by radiometric biochemical kinase assay
Chain of Activated CDC42 kinase 1 (Q07912 whole entry): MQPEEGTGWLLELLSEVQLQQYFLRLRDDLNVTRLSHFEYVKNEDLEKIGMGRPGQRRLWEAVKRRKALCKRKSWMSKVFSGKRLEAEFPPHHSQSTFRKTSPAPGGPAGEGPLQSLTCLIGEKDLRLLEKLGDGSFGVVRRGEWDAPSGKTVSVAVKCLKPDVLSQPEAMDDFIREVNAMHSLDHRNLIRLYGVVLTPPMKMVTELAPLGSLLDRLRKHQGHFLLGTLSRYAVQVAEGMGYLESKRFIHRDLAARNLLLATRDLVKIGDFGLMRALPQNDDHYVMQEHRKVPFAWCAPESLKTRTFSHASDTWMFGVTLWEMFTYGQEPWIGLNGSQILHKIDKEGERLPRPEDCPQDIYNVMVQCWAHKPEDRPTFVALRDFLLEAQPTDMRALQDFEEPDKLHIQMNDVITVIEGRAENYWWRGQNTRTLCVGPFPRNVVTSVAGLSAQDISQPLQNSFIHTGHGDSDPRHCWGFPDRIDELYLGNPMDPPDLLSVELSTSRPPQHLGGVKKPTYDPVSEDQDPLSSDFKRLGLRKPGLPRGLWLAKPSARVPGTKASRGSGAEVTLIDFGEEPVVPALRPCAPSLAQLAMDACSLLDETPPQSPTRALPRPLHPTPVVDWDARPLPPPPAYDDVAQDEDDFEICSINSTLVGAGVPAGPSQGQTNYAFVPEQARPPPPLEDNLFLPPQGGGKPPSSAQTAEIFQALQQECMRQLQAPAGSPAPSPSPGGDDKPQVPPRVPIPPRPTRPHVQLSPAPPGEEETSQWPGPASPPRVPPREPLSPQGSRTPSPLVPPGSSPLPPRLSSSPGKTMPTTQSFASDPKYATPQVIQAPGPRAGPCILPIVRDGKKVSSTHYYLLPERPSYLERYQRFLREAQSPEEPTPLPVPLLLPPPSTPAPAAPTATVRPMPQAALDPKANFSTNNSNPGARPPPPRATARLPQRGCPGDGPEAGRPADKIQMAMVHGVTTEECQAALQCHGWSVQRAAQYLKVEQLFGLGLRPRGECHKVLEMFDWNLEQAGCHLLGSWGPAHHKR

[13] = Metabolic stability in mouse liver microsomes assessed as compound remaining at 1 uM after 30 mins; assay type: ADME, microsome; conditions: read-out: Stability
CYP2C9 = CYP2C9 (Homo sapiens, UniProt P11712); assay: Inhibition of CYP2C9 (unknown origin) assessed as activity remaining at 10 uM relative to control; assay type: ADME; conditions: read-out: Activity
Chain of CYP2C9 (P11712 whole entry): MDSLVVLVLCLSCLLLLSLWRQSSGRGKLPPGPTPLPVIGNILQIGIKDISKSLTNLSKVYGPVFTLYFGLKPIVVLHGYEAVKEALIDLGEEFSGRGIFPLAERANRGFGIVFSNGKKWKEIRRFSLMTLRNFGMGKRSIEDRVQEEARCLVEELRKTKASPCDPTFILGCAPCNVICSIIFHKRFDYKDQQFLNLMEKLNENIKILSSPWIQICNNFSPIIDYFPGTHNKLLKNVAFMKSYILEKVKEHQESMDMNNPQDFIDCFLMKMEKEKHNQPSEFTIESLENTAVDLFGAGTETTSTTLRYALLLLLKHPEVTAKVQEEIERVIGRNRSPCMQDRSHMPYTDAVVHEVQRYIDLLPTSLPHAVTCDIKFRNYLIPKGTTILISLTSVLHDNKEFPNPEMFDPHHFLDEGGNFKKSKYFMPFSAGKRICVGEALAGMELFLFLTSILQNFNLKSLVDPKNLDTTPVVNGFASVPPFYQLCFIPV

OCI-AML-3 [14] = assay: Cell cycle arrest in human OCI-AML3 cells harboring NRAS Q61L mutant assessed as accumulation at G0/G1 phase at 1 uM after 24 hrs by propidium iodide staining based FACS analysis; assay type: functional
Method in brief: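 OCI-AML3 cells treated 24 h at indicated concentrations, including 1 µM; cell-cycle phase distribution measured by flow cytometry after propidium iodide staining.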

BaF3 [15] = assay: Antileukemic activity against mouse BA/F3 cells harboring NRAS-G12D mutant allografted in immunodeficient mouse assessed as median survival time at 8 mg/kg/day, po qd administered on day 6 post implantation (reference value: 23 days); assay type: functional
CYP1A2 = molecular target: T2, CYP1A2 (Homo sapiens, UniProt P05177); assay: Inhibition of CYP1A2 (unknown origin) assessed as activity remaining at 10 uM relative to control; assay type: ADME; conditions: read-out: Activity
T2 sequence (P05177 whole entry): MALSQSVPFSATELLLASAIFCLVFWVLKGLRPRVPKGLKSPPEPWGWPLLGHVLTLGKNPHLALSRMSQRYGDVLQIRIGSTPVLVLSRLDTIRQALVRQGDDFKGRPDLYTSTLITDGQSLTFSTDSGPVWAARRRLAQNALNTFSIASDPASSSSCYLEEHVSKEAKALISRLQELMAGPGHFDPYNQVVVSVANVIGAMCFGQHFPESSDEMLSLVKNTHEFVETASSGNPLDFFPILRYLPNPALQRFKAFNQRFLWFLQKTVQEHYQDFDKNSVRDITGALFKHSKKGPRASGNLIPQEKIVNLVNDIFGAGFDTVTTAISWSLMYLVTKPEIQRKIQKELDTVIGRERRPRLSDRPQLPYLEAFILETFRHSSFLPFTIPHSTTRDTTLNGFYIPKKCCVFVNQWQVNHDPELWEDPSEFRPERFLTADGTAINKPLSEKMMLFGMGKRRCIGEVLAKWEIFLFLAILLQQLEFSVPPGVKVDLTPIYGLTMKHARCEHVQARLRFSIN

BaF3 [16] = assay: Induction of apoptosis in mouse BA/F3 cells expressing NRAS-G12D mutant assessed as increase in cleaved caspase-3 levels at 1 uM after 24 hrs by Western blot analysis; assay type: functional, cell-based; method in brief: as §1
OCI-AML-3 [17] = assay: Growth inhibition of human OCI-AML3 cells harboring NRAS-Q61L mutant after 72 hrs by celltiter-glo assay; assay type: functional; conditions: OCI-AML-3, 72 h
CYP2D6 = CYP2D6 (Homo sapiens, UniProt P10635); assay: Inhibition of CYP2D6 (unknown origin) assessed as activity remaining at 10 uM relative to control; assay type: ADME; conditions: read-out: Activity
Chain of CYP2D6 (P10635 whole entry): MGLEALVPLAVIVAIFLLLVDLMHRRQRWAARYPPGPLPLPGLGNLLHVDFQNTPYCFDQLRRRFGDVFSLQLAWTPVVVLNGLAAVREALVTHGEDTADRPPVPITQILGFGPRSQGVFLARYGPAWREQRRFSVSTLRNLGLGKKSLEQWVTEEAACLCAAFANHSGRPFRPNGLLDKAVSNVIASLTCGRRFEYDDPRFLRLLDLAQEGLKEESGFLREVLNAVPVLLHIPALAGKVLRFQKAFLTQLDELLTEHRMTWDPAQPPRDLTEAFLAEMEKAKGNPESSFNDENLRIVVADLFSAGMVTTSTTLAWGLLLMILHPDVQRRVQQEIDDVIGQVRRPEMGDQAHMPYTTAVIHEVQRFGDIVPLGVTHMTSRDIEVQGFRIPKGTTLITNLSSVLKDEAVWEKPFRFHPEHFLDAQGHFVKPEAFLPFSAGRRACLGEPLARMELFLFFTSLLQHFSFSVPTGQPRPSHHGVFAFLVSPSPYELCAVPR

OCI-AML-3 [18] = assay: Antileukemic activity against human OCI-AML3 cells harboring NRAS-Q61L mutant xenografted in immunodeficient mouse assessed as tumor volume at 8 mg/kg/day, po qd administered on day 21 post implantation measured on […] (reference value: 100%); assay type: functional
[19] = Metabolic stability in human liver microsomes assessed as compound remaining at 1 uM after 30 mins; assay type: ADME, microsome; conditions: read-out: Stability

Compound: Cc1ccc(Nc2ncc3c(n2)N(C)C(=O)N(c2cc(NC(=O)c4cccc(C(F)(F)F)c4)ccc2C)C3)cn1
- Activity (BaF3 [1]): Active
- GI50 (Mus musculus): 0.081 µM
- growth inhibition (GI) (OCI-AML-3 [2]): Active
- IC50 [3]: 0.008 µM
- remaining at 0.5 h, 1 µM [4]: 84.8%
- activity at 10 µM (CYP3A4): > 100%
- Activity (BaF3 [5]): Active
- GI50 at 72 h [6]: 1.03 µM
- GI50 at 72 h [7]: 4.38 µM
- Activity (BaF3 [8]): Active
- Activity (BaF3 [9]): Active
- growth inhibition (GI) (OCI-AML-3 [10]): Active
- remaining at 0.5 h, 1 µM [11]: 55.3%
- growth inhibition (GI) (OCI-AML-3 [12]): Active
- IC50 (Activated CDC42 kinase 1): 0.025 µM
- remaining at 0.5 h, 1 µM [13]: 80.5%
- activity at 10 µM (CYP2C9): 27%
- Activity (OCI-AML-3 [14]): Active
- MSD (BaF3 [15]): 31 days
- activity at 10 µM (CYP1A2): 93.2%
- Activity (BaF3 [16]): Active
- GI50 (OCI-AML-3 [17]): 0.219 µM
- activity at 10 µM (CYP2D6): 68.4%
- Activity (OCI-AML-3 [18]): 53.8%
- remaining at 0.5 h, 1 µM [19]: 78.6%

From ChEMBL document CHEMBL4196175, “First SAR Study for Overriding NRAS Mutant Driven Acute Myeloid Leukemia” (J Med Chem, 2018)
